PAD4 inh – blocks human protein arginine deiminase 4 | 0.41% of 330,000 active | inhibition, % at 6.36 µM | Q9UM07 | AID 485272 | recombinant PAD4, RCA probe fluorescence polarization;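 active = percent inhibition above a cutoff equal to the mean of all tested compounds plus 3 SD, cut at about 15% in these data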;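 also: 0% = PAD4 with RCA probe and DMSO and 100% = probe without PAD4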
HTRA1 inhibitor – HTRA1 (human) protease inhibition; Q92743; 0.5% of 340,000 active; recombinant HTRA1, FP-rhodamine activity-based probe, fluorescence polarization; inhibition, % at 5.96 µM; AID 504803; in the data active = inhibition above about 36%;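 also: 0% = enzyme with DMSO and 100% = wells lacking enzyme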
Target sequence (Q92743 whole entry, looked up): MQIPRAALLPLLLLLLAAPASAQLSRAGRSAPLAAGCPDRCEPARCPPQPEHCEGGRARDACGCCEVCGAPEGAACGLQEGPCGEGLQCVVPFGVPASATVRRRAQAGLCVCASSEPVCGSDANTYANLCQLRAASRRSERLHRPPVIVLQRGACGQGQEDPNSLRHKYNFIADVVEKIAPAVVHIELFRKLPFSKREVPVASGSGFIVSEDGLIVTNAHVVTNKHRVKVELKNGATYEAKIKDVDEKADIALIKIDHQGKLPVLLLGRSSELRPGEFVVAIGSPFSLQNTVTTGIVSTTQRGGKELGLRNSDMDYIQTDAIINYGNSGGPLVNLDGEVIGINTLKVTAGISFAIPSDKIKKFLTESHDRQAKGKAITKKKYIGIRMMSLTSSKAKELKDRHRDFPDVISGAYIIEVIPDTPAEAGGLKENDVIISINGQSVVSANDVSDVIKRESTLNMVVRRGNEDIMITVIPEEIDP
SIAE inh – inhibitors of human sialic acid acetylesterase SIAE; Q9HAT2; SIAE FP-Rh probe binding, fluorescence polarization; inhibition, % at 9.66 µM; 0.69% of 370,000 active; AID 1053197;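 active = inhibition above a cutoff: mean of compounds within the control limits plus 3 SD of those, cut at about 17% in these data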;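 also: 0% = plate median of compound wells and 100% = probe without SIAE protein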
mABHD4 FP – inhibits mouse alpha/beta hydrolase domain 4 | purified mABHD4, FP-Rh probe fluorescence polarization | inhibition, % at 8.92 µM | 0.54% of 370,000 active | AID 720543;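 active = inhibition exceeding the mean over every tested compound plus 3 SD, cut at about 30% in these data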;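 also: 0% = plate median of compound wells and 100% = S159A mutant with DMSO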
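Material: mouse ABHD4 enzyme, wild type; Benchmarks: S159A mutant high control, sample median low control; Buffer or medium: HEPES pH 7.0, NaCl, Pluronic buffer; Signal: fluorescence polarization; Read-out: percent inhibition of probe binding, normalized to plate controls; Timing: pre-incubation 45 min, probe exposure 60 min, at 25 °C; Dosing: 8.92 µM, single dose.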
TDP2 absorb – blocks human TDP2 phosphodiesterase activity. recombinant TDP2, T5PNP hydrolysis, p-nitrophenol absorbance 415 nm. 0.34% of 370,000 active. inhibition, % at 12.8 µM. AID 720702. O95551;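 active = inhibition above the mean of all tested compounds plus 3 SD, set per campaign, cut at about 25% in these data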;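 also: 0% = DMSO with enzyme and 100% = buffer with substrate but no TDP2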
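Test system: Human TDP2 enzyme | Reagent: 5 mM T5PNP | Compound dosing: 12.8 µM single point, 1% DMSO | Incubation: Enzyme reaction with compound for 2 h at 37 °C | Technique: p-Nitrophenol epi absorbance | Read-out: % inhibition relative to enzyme-containing and enzyme-free wells | Benchmarks: High control without enzyme, low control DMSO plus TDP2 | Replicates: Singlicate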
TCR-CD3 inh – inhibitors of human TCR-CD3 interaction; inhibition, % at 9.4 µM; 0.37% of 360,000 active; TAMRA-labeled TCR probe fluorescence, biochemical; in the data active = inhibition above about 19%;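 also: recombinant mutant TCR 2C K166C tagged with TAMRA read by polarization; 0% = receptor in buffer alone and 100% = receptor with positive control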
PAD4 FP conf – confirmation of human PAD4 inhibitors; recombinant PAD4, RCA probe fluorescence polarization; AID 488796; inhibition, % at 6.36 µM; shares compounds with PAD4 inh; 28% of 1,200 active;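 active = mean inhibition across replicates above the hit cutoff set by the earlier primary screen, cut at about 15% in these data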;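 also: inhibitors block active-site labeling by the probe so polarization falls; 0% = PAD4 with probe and DMSO and 100% = probe without PAD4 enzyme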
mABHD4 conf – confirmation of mouse ABHD4 inhibitors | shares compounds with mABHD4 FP | purified mABHD4, FP-Rh probe fluorescence polarization | inhibition, % at 8.92 µM | 55% of 1,800 active | AID 720658;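 active = mean inhibition across replicates above the hit cutoff set in the primary screen, cut at about 30% in these data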;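 also: 0% = wild-type ABHD4 with DMSO and 100% = catalytically dead S159A mutant with DMSO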
TDP2 inh conf – human TDP2 inhibition, confirmation; shares compounds with TDP2 absorb; recombinant human TDP2, absorbance read-out; inhibition, % at 12.8 µM; 22% of 1,100 active; AID 743263; in the data active = inhibition above about 25%;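 also: 0% = vehicle with enzyme and 100% = no enzyme buffer only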
Starred values were filed as active, the others as inactive; x = no result given. Shown are actives, neighbours in structure and some others; about 2% of the full set was active somewhere.

SMILES	PAD4 inh	HTRA1 inhibitor	SIAE inh	mABHD4 FP	TDP2 absorb	TCR-CD3 inh	PAD4 FP conf	TDP2 inh conf	others
Cc1ccc(S(=O)(=O)N2O[C@@H](c3ccccc3)C[C@H]2CON2C(C)(C)CCCC2(C)C)cc1	x	x	-11	-7	-15	x	x	x
O=C(Nc1nc(-c2ccco2)c(-c2ccco2)s1)c1ccc(F)cc1F	x	8	16	8	-5	1	x	x
COc1cc(/C=C2\C(=O)N(CCC#N)N=C2C)ccc1OCC(=O)Nc1ccccc1	51*	-5	12	-1	84*	6	-8	20
C#CCOCCOCCOCCNc1nc(N2CCN(C(=O)[C@H](Cc3cc4ccccc4[nH]3)n3cc([C@@H](N)C(C)CC)nn3)CC2)nc(N2CCN(C(=O)[C@H](CCCCN)n3cc([C@@H](N)CO)nn3)CC2)n1 (some centres undefined)	-4	x	x	x	x	x	x	x
CCN1C(=O)c2cccc3c(N)ccc(c23)C1=O	27*	24	9	33*	-3	12	26*	x	mABHD4 conf=58*
CCCN(C)C[C@@H]1OCc2cnnn2CCCC(=O)N([C@H](C)CO)C[C@H]1C	x	-5	5	4	-3	-4	x	x
COc1ccc(NC(=O)C(c2cc3c(cc2[N+](=O)[O-])OCO3)N(C)C)cc1 (centres undefined)	31*	10	7	70*	4	15	5	x	mABHD4 conf=-2
CCCCn1c(NC(=O)c2ccccc2Cl)c(C#N)c2nc3ccccc3nc21	72*	-14	0	-2	38*	-2	29*	72*
COc1ccc(NC(=O)Nc2ccc(O)c3ccccc23)cc1	23*	x	10	25	45*	4	-2	18
O=C(Nc1ccn(CCCNC2CCN(Cc3ccccc3)CC2)c(=O)n1)OCc1ccccc1	x	2	3	-3	6	-4	x	x
CCOC(=O)N1CCN(CC(O)COc2ccccc2C(C)C)CC1 (centres undefined)	1	-3	-1	0	-2	-3	x	x
COc1cc(C(=O)c2nccc3cc(OC)c(OC)cc23)c([N+](=O)[O-])cc1OC	40*	2	1	-6	49*	3	-2	35*
CC(C)OC(=O)Cn1c(=O)oc2ccccc21	0	8	x	x	x	x	x	x
CCc1nnc(N/N=C/c2c(F)cccc2Cl)n1N	37*	-2	0	7	58*	-1	2	4
CCOc1cc(/C=N/Nc2nnc(C)n2N)ccc1O	50*	12	-4	-1	48*	-4	0	5
COc1ccc(OC)c(/C=N/Nc2nncn2/N=C/c2cc(OC)ccc2OC)c1	21*	13	-3	12	67*	-3	4	7
CCc1ccc(S(=O)(=O)Nc2cc(SCC(=O)O)c(O)c3ccccc23)cc1	26*	30	7	31*	51*	0	-4	35*	mABHD4 conf=45*
Cc1ccccc1NC(=O)c1cccc2c1-c1ccccc1C2=O	x	x	-1	4	2	x	x	x
CC(=O)c1ccc(N2CCN(C(=O)C(=O)c3cn(CC(=O)N4CCCCCC4)c4ccccc34)CC2)cc1	-3	-7	0	3	5	11	x	x
O=C(O)Cc1c(C(=O)O)[nH]c2ccc(C(=O)O)cc12	-3	1	0	6	2	8	x	x
CC1CCN(c2ccc(/C=N\Nc3nncn3N)cc2[N+](=O)[O-])CC1	30*	12	13	2	79*	2	-7	2
Cn1nnnc1SCC(=O)Nc1ccc(Cl)c(S(=O)(=O)N2CCOCC2)c1	4	2	-4	4	-8	-1	x	x
CC(C)=CCC1=C(OCC(=O)O)C(=O)c2ccccc2C1=O	28*	17	14	19	47*	-7	-1	67*
Cc1cc(C(=O)O[C@H]2CCC[C@]3(C(=O)N(Cc4ccccc4)c4ccccc43)[C@H]2NC(=O)CCc2ccccc2)no1	x	x	7	-1	-2	x	x	x
Cn1c2ccccc2c(=O)c2c(=O)n(Cc3cccc4ccccc34)cnc21	x	x	0	-5	-7	x	x	x

High-throughput results (PubChem)
